IC50 data for 1 molecule are collected here from BindingDB's records for doi:10.1021/acsmedchemlett.6b00438 (Rhône-Poulenc Rorer, 2017).

Assay [1] has as its target Phosphatidylinositol 3-kinase regulatory subunit alpha/4,5-bisphosphate 3-kinase catalytic subunit delta isoform (Homo sapiens, UniProt P27986+O00329). In words: Inhibition of full length recombinant human N-terminal His6-tagged PI3K p110delta/human p85alpha expressed in baculovirus infected sf21 cells using PIP2 as substrate preincubated for 30 mins followed by substrate addition by HTRF assay.

Assay [2] deals with T1, Phosphatidylinositol 4,5-bisphosphate 3-kinase catalytic subunit delta isoform (Homo sapiens, UniProt O00329).
T1 sequence (O00329 whole entry): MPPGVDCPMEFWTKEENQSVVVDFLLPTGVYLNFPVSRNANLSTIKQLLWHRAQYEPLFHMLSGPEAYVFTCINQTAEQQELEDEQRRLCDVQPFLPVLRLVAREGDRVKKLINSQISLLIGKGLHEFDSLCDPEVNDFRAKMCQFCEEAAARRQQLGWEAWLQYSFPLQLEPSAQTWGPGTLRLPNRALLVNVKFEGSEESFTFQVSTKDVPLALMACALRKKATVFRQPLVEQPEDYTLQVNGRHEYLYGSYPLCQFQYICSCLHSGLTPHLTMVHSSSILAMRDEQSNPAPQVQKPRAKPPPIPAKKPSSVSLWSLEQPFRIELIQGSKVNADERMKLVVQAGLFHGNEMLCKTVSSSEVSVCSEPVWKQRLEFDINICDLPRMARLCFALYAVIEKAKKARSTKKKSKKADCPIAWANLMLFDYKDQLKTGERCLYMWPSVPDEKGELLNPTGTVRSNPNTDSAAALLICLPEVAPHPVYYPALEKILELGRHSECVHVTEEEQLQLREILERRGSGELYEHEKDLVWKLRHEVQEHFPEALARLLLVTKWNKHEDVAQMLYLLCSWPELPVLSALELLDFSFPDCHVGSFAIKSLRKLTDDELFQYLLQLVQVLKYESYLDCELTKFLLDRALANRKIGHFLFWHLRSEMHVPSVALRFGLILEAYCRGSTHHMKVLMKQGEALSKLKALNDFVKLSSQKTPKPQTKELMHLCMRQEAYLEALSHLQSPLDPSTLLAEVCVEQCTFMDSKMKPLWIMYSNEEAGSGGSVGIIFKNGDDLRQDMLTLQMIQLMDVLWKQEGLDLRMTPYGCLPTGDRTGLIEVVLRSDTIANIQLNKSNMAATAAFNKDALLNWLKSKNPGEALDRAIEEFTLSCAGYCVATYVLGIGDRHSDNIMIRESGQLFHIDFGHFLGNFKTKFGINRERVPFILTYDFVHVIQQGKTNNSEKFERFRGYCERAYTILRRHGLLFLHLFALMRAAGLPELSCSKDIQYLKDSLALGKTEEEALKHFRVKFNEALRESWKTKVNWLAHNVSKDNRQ
In words: Inhibition of PI3Kdelta in human THP1 cells assessed as reduction in MCSF-stimulated akt phosphorylation at Thr308 preincubated for 30 mins followed by MCSF stimulation for 3 mins by ELISA. The essentials: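 THP-1 cells exposed to compound for 30 min, then stimulated with MCSF at EC80 for 3 min; lysates assayed by ELISA for pAkt (Thr308).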
For orientation: An ELISA detects its analyte on a solid surface through an enzyme-linked reagent.

Phosphatidylinositol 3-kinase regulatory subunit alpha/4,5-bisphosphate 3-kinase catalytic subunit delta isoform, sequence (P27986 whole entry, one chain of several, canonical isoform): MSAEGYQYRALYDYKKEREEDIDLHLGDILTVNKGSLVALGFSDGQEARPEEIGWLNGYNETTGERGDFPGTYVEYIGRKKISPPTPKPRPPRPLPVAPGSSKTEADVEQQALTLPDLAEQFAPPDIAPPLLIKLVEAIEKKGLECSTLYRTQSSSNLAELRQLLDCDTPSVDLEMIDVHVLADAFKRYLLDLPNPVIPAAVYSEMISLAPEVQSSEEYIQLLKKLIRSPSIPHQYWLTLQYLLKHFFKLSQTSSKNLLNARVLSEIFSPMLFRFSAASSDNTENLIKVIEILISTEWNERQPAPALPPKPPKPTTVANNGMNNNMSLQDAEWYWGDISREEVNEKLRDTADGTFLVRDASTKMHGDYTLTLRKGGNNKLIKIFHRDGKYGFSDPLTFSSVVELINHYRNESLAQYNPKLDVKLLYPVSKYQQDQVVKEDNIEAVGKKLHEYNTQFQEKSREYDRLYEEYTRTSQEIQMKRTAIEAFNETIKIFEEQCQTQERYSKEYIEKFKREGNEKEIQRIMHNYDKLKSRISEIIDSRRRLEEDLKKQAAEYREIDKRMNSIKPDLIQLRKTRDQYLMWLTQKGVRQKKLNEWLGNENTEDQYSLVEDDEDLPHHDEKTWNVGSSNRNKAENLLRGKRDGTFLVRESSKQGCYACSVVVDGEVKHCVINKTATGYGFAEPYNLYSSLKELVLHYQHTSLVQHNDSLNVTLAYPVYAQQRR

In general, IC50 refers to the point on the concentration scale where inhibition reaches its midpoint. With `N#Cc1c(N)ncnc1NC(CC(F)(F)F)c1nn2cccc2c(=O)n1-c1ccccc1` (configuration not stated), the 50% inhibitory concentration (IC50) amounted to 17 nM in assay [1] and 51 nM in assay [2].
